Measurements reported in ChEMBL document CHEMBL3588757, “Structure-based design, synthesis and biological testing of piperazine-linked bis-epipodophyllotoxin etoposide analogs” (Bioorg Med Chem, 2015).

Columns and labels:
Type in all cases: functional
HCC 2998 [1] = assay: Cytotoxicity against human HCC2998 cells assessed as cell growth at 0.005 uM by SRB assay; conditions: read-out: Activity
Method in brief: (§1)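 Measured in the NCI-60 human tumour cell line panel using five-dose testing. Growth was recorded at each dose for each cell line, and a GI50 was derived for each line.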

UACC-62 [2] = assay: Cytotoxicity against human UACC62 cells assessed as cell growth at 5 uM by SRB assay; conditions: read-out: Activity
SNB-75 = assay: Cytotoxicity against human SNB75 cells assessed as cell growth at 50 uM by SRB assay; conditions: read-out: Activity
OVCAR-3 [3] = assay: Cytotoxicity against human OVCAR3 cells assessed as cell growth at 0.5 uM by SRB assay; conditions: read-out: Activity
HCC 2998 [4] = assay: Cytotoxicity against human HCC2998 cells by SRB assay; method in brief: as §1
[5] = Cytotoxicity against human NCI-ADR-RES cells assessed as cell growth at 0.5 uM by SRB assay; conditions: read-out: Activity
OVCAR-4 = assay: Cytotoxicity against human OVCAR4 cells assessed as cell growth at 0.5 uM by SRB assay; conditions: read-out: Activity
SNB-19 [6] = assay: Cytotoxicity against human SNB19 cells by SRB assay
Method in brief: (§2)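 NCI-60 panel screen; 5-dose testing giving GI50 per cell line, plus a single 10 µM one-dose test. Method details not given beyond the NCI screen.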

[7] = Cytotoxicity against human NCI-ADR-RES cells assessed as cell growth at 0.05 uM by SRB assay; conditions: read-out: Activity
SR = assay: Cytotoxicity against human SR cells assessed as cell growth at 5 uM by SRB assay; conditions: read-out: Activity
UACC-62 [8] = assay: Cytotoxicity against human UACC62 cells assessed as cell growth at 0.005 uM by SRB assay; conditions: read-out: Activity
SK-MEL-2 [9] = assay: Cytotoxicity against human SK-MEL-2 cells assessed as cell growth at 5 uM by SRB assay; conditions: read-out: Activity
A498 [10] = assay: Cytotoxicity against human A498 cells assessed as cell growth at 5 uM by SRB assay; conditions: read-out: Activity
MDA-MB-435 [11] = assay: Cytotoxicity against human MDA-MB-435 cells assessed as cell growth at 5 uM by SRB assay; conditions: read-out: Activity
NCI-H460 [12] = assay: Cytotoxicity against human NCI-H460 cells assessed as cell growth at 50 uM by SRB assay; conditions: read-out: Activity
SNB-19 [13] = assay: Cytotoxicity against human SNB19 cells assessed as cell growth at 50 uM by SRB assay; conditions: read-out: Activity
T47D = assay: Cytotoxicity against human T47D cells by SRB assay; method in brief: as §2
SN12C = assay: Cytotoxicity against human SN12C cells assessed as cell growth at 5 uM by SRB assay; conditions: read-out: Activity
UACC-257 = assay: Cytotoxicity against human UACC257 cells assessed as cell growth at 0.005 uM by SRB assay; conditions: read-out: Activity
MOLT-4 [14] = assay: Cytotoxicity against human MOLT4 cells assessed as cell growth at 0.005 uM by SRB assay; conditions: read-out: Activity
[15] = Cytotoxicity against human Hs578T cells assessed as cell growth at 0.005 uM by SRB assay; conditions: Hs-578T, read-out: Activity; method in brief: as §1
CAKI-1 = assay: Cytotoxicity against human Caki1 cells by SRB assay
NCI-H460 [16] = assay: Cytotoxicity against human NCI-H460 cells assessed as cell growth at 0.5 uM by SRB assay; conditions: read-out: Activity
OVCAR-5 = assay: Cytotoxicity against human OVCAR5 cells assessed as cell growth at 50 uM by SRB assay; conditions: read-out: Activity
SK-OV-3 [17] = assay: Cytotoxicity against human SKOV3 cells by SRB assay; method in brief: as §2
A498 [18] = assay: Cytotoxicity against human A498 cells assessed as cell growth at 0.005 uM by SRB assay; conditions: read-out: Activity
SF-268 = assay: Cytotoxicity against human SF268 cells assessed as cell growth at 5 uM by SRB assay; conditions: read-out: Activity
A498 [19] = assay: Cytotoxicity against human A498 cells by SRB assay
TK-10 = assay: Cytotoxicity against human TK10 cells by SRB assay; method in brief: as §2
KM12 = assay: Cytotoxicity against human KM12 cells assessed as cell growth at 0.05 uM by SRB assay; conditions: read-out: Activity
OVCAR-3 [20] = assay: Cytotoxicity against human OVCAR3 cells assessed as cell growth at 0.05 uM by SRB assay; conditions: read-out: Activity
HOP-62 = assay: Cytotoxicity against human HOP62 cells by SRB assay; method in brief: as §1
CCRF-CEM = assay: Cytotoxicity against human CCRF-CEM cells assessed as cell growth at 0.05 uM by SRB assay; conditions: read-out: Activity
LOX IMVI = assay: Cytotoxicity against human LOXIMVI cells assessed as cell growth at 50 uM by SRB assay; conditions: read-out: Activity
SK-OV-3 [21] = assay: Cytotoxicity against human SKOV3 cells assessed as cell growth at 0.005 uM by SRB assay; conditions: read-out: Activity
MOLT-4 [22] = assay: Cytotoxicity against human MOLT4 cells assessed as cell growth at 5 uM by SRB assay; conditions: read-out: Activity
[23] = Cytotoxicity against human NCI-ADR-RES cells assessed as cell growth at 5 uM by SRB assay; conditions: read-out: Activity
HOP-92 = assay: Cytotoxicity against human HOP92 cells assessed as cell growth at 50 uM by SRB assay; conditions: read-out: Activity; method in brief: as §1
SK-MEL-2 [24] = assay: Cytotoxicity against human SK-MEL-2 cells by SRB assay; method in brief: as §2
DU-145 = assay: Cytotoxicity against human DU145 cells assessed as cell growth at 0.005 uM by SRB assay; conditions: read-out: Activity
MDA-MB-435 [25] = assay: Cytotoxicity against human MDA-MB-435 cells assessed as cell growth at 50 uM by SRB assay; conditions: read-out: Activity
[26] = read-out: LC50 (the source's name)
[27] = read-out: pLC50 (the source's name) (converted)

Q: For COc1cc([C@@H]2c3cc4c(cc3[C@@H](NC(=O)CN3CCN(CCCCCCCCCCN5CCN(CC(=O)N[C@@H]6c7cc8c(cc7[C@@H](c7cc(OC)c(O)c(OC)c7)[C@H]7C(=O)OC[C@@H]76)OCO8)CC5)CC3)[C@H]3COC(=O)[C@H]23)OCO4)cc(OC)c1O, which growth at 0.005 µM (HCC 2998 [1]) is on record?
A: 99%

Q: What about the growth at 5 µM (UACC-62 [2]) of the same molecule?
A: 65%

Q: What about the growth at 50 µM (SNB-75) of the same molecule?
A: -26%

Q: What about the growth at 0.5 µM (OVCAR-3 [3]) of the same molecule?
A: 63%

Q: And the GI50 (HCC 2998 [4]; read-out: GI50)?
A: 1090 nM

Q: What about the CC50 (HCC 2998 [4]; [26]) of the same molecule?
A: 20.5 µM

Q: And the TGI (HCC 2998 [4]; read-out: TGI)?
A: 8.39 µM

Q: And the GI50 (HCC 2998 [4]; read-out: pGI50 (converted))?
A: 1100 nM

Q: What about the CC50 (HCC 2998 [4]; [27]) of the same molecule?
A: 20.4 µM

Q: And the TGI (HCC 2998 [4]; read-out: pTGI (converted))?
A: 8.32 µM

Q: And the growth at 0.5 µM [5]?
A: 101%

Q: What about the growth at 0.5 µM (OVCAR-4) of the same molecule?
A: 77%

Q: What about the GI50 (SNB-19 [6]; read-out: GI50) of the same molecule?
A: 352 nM

Q: And the CC50 (SNB-19 [6]; [26])?
A: 2790 nM

Q: What about the TGI (SNB-19 [6]; read-out: TGI) of the same molecule?
A: 1100 nM

Q: What about the GI50 (SNB-19 [6]; read-out: pGI50 (converted)) of the same molecule?
A: 355 nM

Q: What about the CC50 (SNB-19 [6]; [27]) of the same molecule?
A: 2820 nM

Q: And the TGI (SNB-19 [6]; read-out: pTGI (converted))?
A: 1100 nM

Q: What about the growth at 0.05 µM [7] of the same molecule?
A: 97%

Q: What about the growth at 5 µM (SR) of the same molecule?
A: -26%

Q: What about the growth at 0.005 µM (UACC-62 [8]) of the same molecule?
A: 91%

Q: And the growth at 5 µM (SK-MEL-2 [9])?
A: 47%

Q: What about the growth at 5 µM (A498 [10]) of the same molecule?
A: -9%

Q: And the growth at 5 µM (MDA-MB-435 [11])?
A: -60%

Q: What about the growth at 50 µM (NCI-H460 [12]) of the same molecule?
A: -81%

Q: And the growth at 50 µM (SNB-19 [13])?
A: -92%

Q: And the GI50 (T47D; read-out: GI50)?
A: 463 nM

Q: And the CC50 (T47D; [26])?
A: > 50 µM

Q: And the TGI (T47D; read-out: TGI)?
A: 9.74 µM

Q: And the GI50 (T47D; read-out: pGI50 (converted))?
A: 468 nM

Q: What about the CC50 (T47D; [27]) of the same molecule?
A: > 50.1 µM

Q: And the TGI (T47D; read-out: pTGI (converted))?
A: 9.77 µM

Q: And the growth at 5 µM (SN12C)?
A: 3%

Q: And the growth at 0.005 µM (UACC-257)?
A: 96%

Q: And the growth at 0.005 µM (MOLT-4 [14])?
A: 88%

Q: And the growth at 0.005 µM [15]?
A: 94%

Q: And the GI50 (CAKI-1; read-out: GI50)?
A: 1930 nM

Q: And the CC50 (CAKI-1; [26])?
A: 21 µM

Q: What about the TGI (CAKI-1; read-out: TGI) of the same molecule?
A: 8.37 µM

Q: What about the GI50 (CAKI-1; read-out: pGI50 (converted)) of the same molecule?
A: 1950 nM

Q: And the CC50 (CAKI-1; [27])?
A: 20.9 µM

Q: What about the TGI (CAKI-1; read-out: pTGI (converted)) of the same molecule?
A: 8.32 µM

Q: And the growth at 0.5 µM (NCI-H460 [16])?
A: 94%

Q: What about the growth at 50 µM (OVCAR-5) of the same molecule?
A: -88%

Q: And the GI50 (SK-OV-3 [17]; read-out: GI50)?
A: 557 nM

Q: And the CC50 (SK-OV-3 [17]; [26])?
A: 16.5 µM

Q: What about the TGI (SK-OV-3 [17]; read-out: TGI) of the same molecule?
A: 5.43 µM

Q: And the GI50 (SK-OV-3 [17]; read-out: pGI50 (converted))?
A: 562 nM

Q: What about the CC50 (SK-OV-3 [17]; [27]) of the same molecule?
A: 16.6 µM

Q: What about the TGI (SK-OV-3 [17]; read-out: pTGI (converted)) of the same molecule?
A: 5.37 µM

Q: What about the growth at 0.005 µM (A498 [18]) of the same molecule?
A: 73%

Q: And the growth at 5 µM (SF-268)?
A: -34%

Q: And the CC50 (A498 [19]; [26])?
A: 14.6 µM

Q: What about the GI50 (A498 [19]; read-out: pGI50 (converted)) of the same molecule?
A: 513 nM

Q: What about the CC50 (A498 [19]; [27]) of the same molecule?
A: 14.8 µM

Q: What about the TGI (A498 [19]; read-out: pTGI (converted)) of the same molecule?
A: 3.55 µM

Q: And the GI50 (TK-10; read-out: GI50)?
A: 1440 nM

Q: And the CC50 (TK-10; [26])?
A: 15.4 µM

Q: What about the TGI (TK-10; read-out: TGI) of the same molecule?
A: 4.57 µM

Q: And the GI50 (TK-10; read-out: pGI50 (converted))?
A: 1450 nM

Q: And the CC50 (TK-10; [27])?
A: 15.5 µM

Q: What about the TGI (TK-10; read-out: pTGI (converted)) of the same molecule?
A: 4.57 µM

Q: And the growth at 0.05 µM (KM12)?
A: 91%

Q: And the growth at 0.05 µM (OVCAR-3 [20])?
A: 73%

Q: What about the GI50 (HOP-62; read-out: GI50) of the same molecule?
A: 43.8 nM

Q: What about the TGI (HOP-62; read-out: TGI) of the same molecule?
A: 863 nM

Q: What about the GI50 (HOP-62; read-out: pGI50 (converted)) of the same molecule?
A: 43.6 nM

Q: What about the TGI (HOP-62; read-out: pTGI (converted)) of the same molecule?
A: 871 nM

Q: And the growth at 0.05 µM (CCRF-CEM)?
A: 62%

Q: What about the growth at 50 µM (LOX IMVI) of the same molecule?
A: 3%

Q: And the growth at 0.005 µM (SK-OV-3 [21])?
A: 98%

Q: What about the growth at 5 µM (MOLT-4 [22]) of the same molecule?
A: -46%

Q: And the growth at 5 µM [23]?
A: 53%

Q: And the growth at 50 µM (HOP-92)?
A: -46%

Q: And the GI50 (SK-MEL-2 [24]; read-out: GI50)?
A: 3.96 µM

Q: And the CC50 (SK-MEL-2 [24]; [26])?
A: 41 µM

Q: And the TGI (SK-MEL-2 [24]; read-out: TGI)?
A: 13.9 µM

Q: What about the GI50 (SK-MEL-2 [24]; read-out: pGI50 (converted)) of the same molecule?
A: 3.98 µM

Q: And the CC50 (SK-MEL-2 [24]; [27])?
A: 40.7 µM

Q: And the TGI (SK-MEL-2 [24]; read-out: pTGI (converted))?
A: 13.8 µM

Q: And the growth at 0.005 µM (DU-145)?
A: 99%

Q: And the growth at 50 µM (MDA-MB-435 [25])?
A: -40%
